These results are taken from ChEMBL document CHEMBL1138479, “Synthesis and antiplasmodial activity of aminoalkylamino-substituted neocryptolepine derivatives” (J Med Chem, 2009).

Series [1] concerns Plasmodium falciparum. In words: Antiplasmodial activity against chloroquine-sensitive Plasmodium falciparum Ghana in human erythrocytes after 72 hrs by Malstat assay. It is filed as functional, organism-based. The procedure, abridged:
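P. falciparum Ghana strain grown in human erythrocytes in RPMI-1640 at 37 °C under 3% O2, 4% CO2, 93% N2. Exposure to compounds lasted 72 h. Multiplication was read by Malstat with absorbance at 655 nm, and % growth inhibition was taken against negative blanks.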

Series [2] deals with T1, Histidine-rich protein PFHRP-II (Plasmodium falciparum) (UniProt P05227).
T1 sequence (whole entry): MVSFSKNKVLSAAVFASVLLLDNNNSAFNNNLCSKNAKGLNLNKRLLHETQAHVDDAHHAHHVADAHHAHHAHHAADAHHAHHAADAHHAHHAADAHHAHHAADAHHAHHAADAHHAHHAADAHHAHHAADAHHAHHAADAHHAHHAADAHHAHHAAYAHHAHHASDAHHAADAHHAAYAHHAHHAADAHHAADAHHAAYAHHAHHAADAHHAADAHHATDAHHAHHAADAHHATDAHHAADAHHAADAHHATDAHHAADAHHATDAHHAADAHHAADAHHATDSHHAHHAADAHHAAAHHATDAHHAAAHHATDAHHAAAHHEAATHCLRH
In words: (§1) Inhibition of beta-hematin formation at 5 milliequivalent after 18 hrs by microtiter plate assay. It is filed as functional.

Series [3] in a line: Cytotoxicity against human MRC5 SV2 cells after 72 hrs by resazurin-based fluorometric assay. Conditions: MRC5, 72 h. The class given is cell-based. The procedure, abridged: (§2)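 MRC-5 SV2 fibroblasts were kept in MEM with 20 mM L-glutamine and 5% FCS at 37 °C, 5% CO2. Cells were seeded at 10⁴/well onto prediluted compounds and incubated 72 h. Viability was read fluorimetrically after resazurin addition.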

Series [4] has as its target Nucleic Acid. In words: Binding affinity to DNA assessed as intercalation after 24 hrs by DNA-methyl green assay. The class given is nucleic-acid assay. The procedure, abridged: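 DNA-methyl green reagent (20 mg in 100 mL 0.05 M Tris HCl pH 7.5 with 7.5 mM MgSO4, stirred 24 h at 37 °C) was added to dried compound. A620 was read at 0 and after 24 h at 25 °C. […] Cryptolepine was the positive control.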

A short description of series [5]: Selectivity index, ratio of IC50 for human MRC5 SV2 cells to IC50 for chloroquine-sensitive Plasmodium falciparum Ghana. The class given is toxicity, cell-based. Conditions: read-out: Ratio IC50.
Series [6] concerns Plasmodium berghei. Put plainly: Antiplasmodial activity as reduced parasitaemia against chloroquine-sensitive Plasmodium berghei ANKA infected Swiss mice (Mus musculus) at 50 mg/kg intraperitoneal dose 4-6 hrs post infection on day 4. The class given is functional. The procedure, abridged:
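Swiss mice were infected ip with 4 × 10⁸ P. berghei ANKA-infected erythrocytes. Treatment was ip at 50 mg/kg daily for five consecutive days. Parasitaemia was scored on Giemsa-stained blood smears on days 4 and 7.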

The target of series [7] is T2, Histidine-rich protein PFHRP-II (Plasmodium falciparum, UniProt P05227).
T2 sequence (P05227 whole entry): T1 sequence (whole entry)
In words: Inhibition of beta-hematin formation after 18 hrs by microtiter plate assay. It is filed as functional.

Series [8] has as its target T2, Histidine-rich protein PFHRP-II. Described as §1. The class given is functional.
The subject of series [9] is Plasmodium berghei. In words: Antiplasmodial activity as reduced parasitaemia against chloroquine-sensitive Plasmodium berghei ANKA infected Swiss mice (Mus musculus) at 20 mg/kg intraperitoneal dose 4-6 hrs post infection on day 4. It is filed as functional, organism-based. Set-up: dose 20 mg/kg. The procedure, abridged:
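Mice infected ip with P. berghei ANKA-infected erythrocytes (4 × 10⁸) received the compound intraperitoneally. Parasitaemia was counted on Giemsa-stained blood smears on days 4 and 7.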

Series [10] in a line: Toxicity in Swiss mice (Mus musculus) infected with chloroquine-sensitive Plasmodium berghei ANKA assessed as mortality at 50 mg/kg, intraperitoneally administered 4 to 6 hrs after infection for 5 consecutive days measured within 7 days of postinfection. Conditions: in vivo, ip, read-out: Activity. Also on record: dose 50 mg/kg, route intraperitoneal. It is filed as organism-based. Put shortly: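 Swiss mice were infected intraperitoneally with 4 × 10⁸ erythrocytes carrying chloroquine-sensitive P. berghei ANKA. They were dosed intraperitoneally at 50 mg/kg daily for five consecutive days. Parasitaemia was read on Giemsa-stained blood smears on days 4 and 7.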

For series [11], the system named is MRC5. Put plainly: Cytotoxicity against human MRC5 cells. It is filed as cell-based. The procedure, abridged: as §2

The structures appear in SMILES notation. Activity calls are given as the source filed them. The rule behind the calls is not given here.

Regarding `CCN(CC)CCCC(C)Nc1c2c3ccccc3nc-2n(C)c2cccc(Cl)c12` (stereo not drawn), the IC50 is 0.35 µM in series [1], 21 µM in series [3] and > 1000 µM in series [4]. Besides, the inhibition in series [2] was < 20%. The selectivity ratio in [5] worked out at 60.
Consider `CCN(CC)CCCC(C)Nc1c2cc(Cl)ccc2nc2[nH]c3ccccc3c12` (stereo not drawn), for which the IC50 in [1] was 0.12 µM; in [3], > 64 µM; in [4], > 1000 µM; in [7], 2.3 milliequivalent. In [6], the result was inactive. Further, the selectivity ratio in series [5] was > 533.
For the compound `Cn1c2nc3ccccc3c-2c(Cl)c2cc(Cl)ccc21`, the IC50 in series [1] was > 64 µM; in [8], “Not Active”; in series [3], > 64 µM; in [4], > 1000 µM.
As to `Cn1c2nc3ccccc3c-2c(N2CCN(CCO)CC2)c2cc(Cl)ccc21`, the IC50 was 2.28 µM in [1], “Not Active” in [8], 0.82 µM in series [3] and 376 µM in [4]. In addition, in series [5], the selectivity ratio was 0.4.
As for `Clc1ccc2c(Cl)c3c(nc2c1)[nH]c1ccccc13`, the IC50 in series [1] was > 64 µM; in [8] it was “Not Active”; in series [3] it was > 64 µM; in [4], > 1000 µM.
Take `CCN1CCCC1CNc1c2c3ccccc3nc-2n(C)c2ccc(Cl)cc12` (stereo not drawn): the IC50 is < 0.25 µM in series [1], “Not Active” in [8], 0.4 µM in series [3] and 645 µM in series [4]. In addition, in series [5], the selectivity ratio is > 2.
Take `Cn1c2nc3ccccc3c-2c(NCCN2CCCC2)c2cc(Cl)ccc21`: the IC50 is < 0.25 µM in [1], “Not Active” in series [8], < 0.25 µM in series [3] and 186 µM in [4].
As for `Clc1ccc2nc3[nH]c4ccccc4c3c(NCCN3CCOCC3)c2c1`, the IC50 in series [1] is 33 µM; in [8], “Not Active”; in [3], > 64 µM; in series [4], > 1000 µM. Besides, in [5], the selectivity ratio was > 2.
Consider `Cn1c2nc3ccccc3c-2c(Cl)c2c(Cl)cccc21`, for which the IC50 is 39 µM in [1], “Not Active” in series [8], 34 µM in [3] and > 1000 µM in [4]. In addition, the selectivity ratio in [5] was 0.9.
`CCN(CC)CCCC(C)Nc1c2c3ccccc3nc-2n(C)c2ccc(Cl)cc12` (stereo not drawn): the IC50 in [1] was 0.043 µM; in series [3], 29 µM; in series [4], > 1000 µM. Further, the inhibition in [2] was < 20%. In series [6], this compound showed an Activity of 100%. The result in series [9] was inactive. The mortality at 7 days in [10] was 50%. In series [5], the selectivity ratio came out at 674.
As for `Cn1c2nc3ccccc3c-2cc2cc(Br)ccc21`, the IC50 in [11] is > 32 µM; in [3], > 32 µM; in series [4], > 400 µM; in series [7] it was 1.77 milliequivalent. The selectivity ratio in series [5] was > 5.
With `Clc1ccc2nc3[nH]c4ccccc4c3c(Cl)c2c1`, the IC50 in series [1] is > 64 µM; in [8] it was “Not Active”; in series [3], > 64 µM; in series [4], > 1000 µM.
For `CN(C)CCNc1c2c3ccccc3nc-2n(C)c2ccc(Cl)cc12`, the IC50 in [1] was < 0.25 µM; in series [8], “Not Active”; in [3], < 0.25 µM; in series [4], 164 µM.
Consider `CN1CCN(c2c3c4ccccc4nc-3n(C)c3ccc(Cl)cc23)CC1`, for which the IC50 in series [1] is 2.1 µM; in series [8], “Not Active”; in series [3], 1 µM; in series [4] it was 358 µM. Moreover, in series [5], the selectivity ratio came to 0.5.
Regarding `Clc1cccc2nc3[nH]c4ccccc4c3c(Cl)c12`, the IC50 in series [1] is > 64 µM; in [8] it was “Not Active”; in series [3], > 64 µM; in series [4], > 1000 µM.
For `Clc1ccc2nc3[nH]c4ccccc4c3c(N3CCC(N4CCCCC4)CC3)c2c1`, the IC50 in [1] is < 0.25 µM; in series [3], 2 µM; in series [4], > 1000 µM; in series [7], 2.2 milliequivalent. In addition, in [5], the selectivity ratio is > 8.
For `Cn1c2nc3ccccc3c-2c(NCCN2CCOCC2)c2cc(Cl)ccc21`, the IC50 in series [1] was 0.69 µM; in [8] it was “Not Active”; in [3], 0.37 µM; in series [4] it was 118 µM. For the same compound, in series [5], the selectivity ratio is 0.5.
As for `Cn1c2nc3ccccc3c-2c(N2CCC(N3CCCCC3)CC2)c2cc(Cl)ccc21`, the IC50 in [1] is 2.46 µM; in series [8], “Not Active”; in series [3] it was 4.4 µM; in [4], 180 µM. Besides, in series [5], the selectivity ratio came out at 2.
For the compound `CCN(CC)CCCC(C)Nc1ccc2nc3n(C)c4ccccc4cc-3c2c1` (stereo not drawn), the results for the IC50 in series [1], in series [3] and in series [4] were 0.14 µM, 16 µM and 446 µM, respectively. The inhibition in [2] is < 20%. Besides, the selectivity ratio in [5] was 114.
On to `CN(C)CCNc1c2cc(Cl)ccc2nc2[nH]c3ccccc3c12`, for which the IC50 in [1] is 0.4 µM; in series [3] it was > 64 µM; in [4], > 1000 µM; in series [7], 3.68 milliequivalent. For the same compound, in series [5], the selectivity ratio was > 160.
Turning to `OCCN1CCN(c2c3cc(Cl)ccc3nc3[nH]c4ccccc4c23)CC1`, the IC50 in series [1] was 2.34 µM; in series [3] it was 2 µM; in [4], > 1000 µM; in series [7] it was 2 milliequivalent. In addition, in series [5], the selectivity ratio was determined as 0.9.
As for `CCN(CC)CCCC(C)Nc1c2c3ccccc3nc-2n(C)c2cc(Cl)ccc12` (stereo not drawn), the IC50 stood at 0.13 µM in series [1], 14 µM in series [3], 248 µM in series [4] and 5.25 milliequivalent in series [7]. For the same compound, the selectivity ratio in [5] is 108.
